Results on six molecules are retold here after ChEMBL document CHEMBL1156501, “Ibogaine, a noncompetitive inhibitor of serotonin transport, acts by stabilizing the cytoplasm-facing state of the transporter” (J Biol Chem, 2007).

The target of data set [1] is T1, Sodium-dependent serotonin transporter (Rattus norvegicus, UniProt P31652). Nature of the data set: Displacement of [125I]beta-CIT from rat SERT expressed in HeLa cells. The class given is cell-based. A general note: Displacement assays read how much labelled ligand stays bound in the presence of the test substance.
Data set [2] has as its target T1, Sodium-dependent serotonin transporter. Briefly: Inhibition of [3H]5HT uptake at rat SERT expressed in HeLa cells. The class given is cell-based.
Data set [3] deals with T2, Sodium-dependent serotonin transporter (Homo sapiens, UniProt P31645).
Data set [4] concerns the target T2, Sodium-dependent serotonin transporter. Briefly: Displacement of [125I]beta-CIT from human SERT in human platelet membrane in presence of 5 uM ibogaine. Type of data set: cell membranes.
For data set [5], the species on record is Rattus norvegicus. Nature of the data set: Inhibition of 2-(aminoethyl)methanethiosulphonate hydrobromide-induced inactivation of rat SERT S277 mutant assessed as drug level causing half maximal protection from inactivation. Put shortly:
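Membranes from HeLa cells expressing rat SERT S277C were treated with 50 μM MTSEA plus graded cocaine, ibogaine or 5-HT. After washing, residual [125I]β-CIT binding was measured. The drug concentration giving half-maximal protection from or potentiation of inactivation was fitted by nonlinear regression.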

Data set [6] has as its system Sodium-dependent serotonin transporter (Rattus norvegicus), P31652 [T276C]. Nature of the data set: Effect on 2-(aminoethyl)methanethiosulphonate hydrobromide-induced inactivation of rat SERT T276C mutant assessed as increase in rate constant for inactivation. The gist of the method:
(§1)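 Membranes from HeLa cells expressing rat SERT cysteine mutants were filter-bound and treated for 10 min with a range of MTSEA concentrations plus 10 μM ibogaine, 5-HT or cocaine. After washing, residual 0.1 nM [125I]β-CIT binding was measured. The MTSEA concentration giving half-maximal inactivation was used to calculate the inactivation rate constant.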

Data set [7] relates to Sodium-dependent serotonin transporter (Rattus norvegicus), P31652 [V281C]. Briefly: Effect on 2-(aminoethyl)methanethiosulphonate hydrobromide-induced inactivation of rat SERT V281C mutant assessed as increase in rate constant for inactivation. Put shortly:
as §1

The species named for data set [8] is Rattus norvegicus. Nature of the data set: Effect on 2-(aminoethyl)methanethiosulphonate hydrobromide-induced inactivation of rat SERT X5C mutant. Put shortly: (§2)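 Membranes from HeLa cells expressing rat SERT X5C or K279C (X5C background) were treated with 2 mM MTSEA plus graded ibogaine. Membranes were washed free of MTSEA and ibogaine, then residual binding was measured with 0.1 nM [125I]β-CIT for 1.5 h at room temperature.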

For data set [9], the system named is Sodium-dependent serotonin transporter (Rattus norvegicus), P31652 [T284C]. Briefly: Effect on 2-(aminoethyl)methanethiosulphonate hydrobromide-induced inactivation of rat SERT T284C mutant assessed as increase in rate constant for inactivation. The gist of the method:
as §1

Data set [10] deals with Sodium-dependent serotonin transporter (Rattus norvegicus), P31652 [S404C]. Briefly: Effect on 2-(aminoethyl)methanethiosulphonate hydrobromide-induced inactivation of rat SERT S404C mutant assessed as increase in rate constant for inactivation. Put shortly:
as §1

The species entered for data set [11] is Rattus norvegicus. Briefly: Effect on 2-(aminoethyl)methanethiosulphonate hydrobromide-induced inactivation of rat SERT […] mutant assessed as increase in rate constant for inactivation. Put shortly:
as §1

Data set [12] has as its system Sodium-dependent serotonin transporter (Rattus norvegicus), P31652 [G273C]. Briefly: Effect on 2-(aminoethyl)methanethiosulphonate hydrobromide-induced inactivation of rat SERT G273C mutant assessed as increase in rate constant for inactivation. The gist of the method:
as §1

Data set [13] is filed under the species Rattus norvegicus. Nature of the data set: Effect on 2-(aminoethyl)methanethiosulphonate hydrobromide-induced inactivation of rat SERT K279 mutant. The gist of the method: as §2
For data set [14], the system named is Sodium-dependent serotonin transporter (Rattus norvegicus), P31652 [K272C]. Briefly: Effect on 2-(aminoethyl)methanethiosulphonate hydrobromide-induced inactivation of rat SERT K272C mutant assessed as increase in rate constant for inactivation. Put shortly:
as §1

Data set [15] relates to Sodium-dependent serotonin transporter (Rattus norvegicus), P31652 [S277C]. Nature of the data set: Effect on 2-(aminoethyl)methanethiosulphonate hydrobromide-induced inactivation of rat SERT S277C mutant assessed as increase in rate constant for inactivation. The gist of the method:
as §1

Data set [16] has as its system Sodium-dependent serotonin transporter (Rattus norvegicus), P31652 [Y107C]. Briefly: Effect on 2-(aminoethyl)methanethiosulphonate hydrobromide-induced inactivation of rat SERT Y107C mutant assessed as increase in rate constant for inactivation. The gist of the method:
as §1

Compound in data set [17]: CC[C@H]1C[C@H]2C[C@H]3c4[nH]c5ccc(OC)cc5c4CCN(C2)[C@@H]13
Briefly: (§3) Inhibition of [3H]5HT transport at rat SERT expressed in pig LLC-PK1 cells at 5 uM. The class given is cell-based. The gist of the method: (§4)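 LLC-PK1 cells stably expressing rat SERT were grown as monolayers. Uptake of [3H]5-HT at varied concentrations was measured for 5 min with or without 5 μM ibogaine. Nonspecific uptake was defined with 100 μM cocaine. Km and Vmax were fitted, with an Eadie-Hofstee plot also shown.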

Compound in data set [18]: COC(=O)[C@H]1[C@@H](OC(=O)c2ccccc2)C[C@@H]2CC[C@H]1N2C
The description is as §3. Type of data set: cell-based. The gist of the method: as §4

Calls of active or inactive are those of the source. The calls are words filed in the database; no cut-off is given here.

T2 sequence (P31645 whole entry): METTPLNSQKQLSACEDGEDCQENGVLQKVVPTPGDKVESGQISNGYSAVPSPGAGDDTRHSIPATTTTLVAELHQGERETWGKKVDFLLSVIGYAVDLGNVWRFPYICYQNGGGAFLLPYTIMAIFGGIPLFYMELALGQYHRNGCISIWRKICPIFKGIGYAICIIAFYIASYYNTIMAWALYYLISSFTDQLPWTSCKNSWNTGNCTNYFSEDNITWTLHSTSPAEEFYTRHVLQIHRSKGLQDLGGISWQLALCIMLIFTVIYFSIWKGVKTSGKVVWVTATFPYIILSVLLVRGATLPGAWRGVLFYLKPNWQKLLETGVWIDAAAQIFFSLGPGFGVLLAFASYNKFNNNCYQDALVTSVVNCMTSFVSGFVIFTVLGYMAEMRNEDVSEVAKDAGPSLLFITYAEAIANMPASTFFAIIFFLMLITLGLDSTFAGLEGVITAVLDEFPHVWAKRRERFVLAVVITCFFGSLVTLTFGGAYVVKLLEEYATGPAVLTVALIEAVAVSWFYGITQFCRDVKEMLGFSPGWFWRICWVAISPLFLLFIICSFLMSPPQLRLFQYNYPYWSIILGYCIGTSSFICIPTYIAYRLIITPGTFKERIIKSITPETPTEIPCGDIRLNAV

On to `CC[C@H]1C[C@@H]2C[C@H]3c4[nH]c5ccc(OC)cc5c4CCN(C2)[C@@H]13` [IBOGAINE], for which the IC50 in data set [1] is 2500 nM; in [2], 6300 nM.

On to `COC(=O)[C@H]1[C@@H](c2ccc(I)cc2)C[C@@H]2CC[C@H]1N2C`, for which the Kd was found to be 0.88 nM in data set [3] and 2.82 nM in [4].

Consider `COC(=O)[C@H]1[C@@H](OC(=O)c2ccccc2)C[C@@H]2CC[C@H]1N2C`, for which, in data set [5], the Activity stood at 0.58 µM.

Turning to `CC[C@H]1C[C@H]2C[C@H]3c4[nH]c5ccc(OC)cc5c4CCN(C2)[C@@H]13`, the result in [6], in data set [7], in data set [9], in data set [10], in data set [11] and in data set [12] was Active. In addition, the result in data set [14], in data set [15] and in data set [16] was Active. Besides, the outcome in data set [8] and in data set [13] was inactive. Besides, in [5], the Activity is 0.98 µM.

`NCCc1c[nH]c2ccc(O)cc12`: the outcome in data set [6], in data set [7], in data set [10], in data set [11], in data set [12] and in data set [14] was Active. Further, the outcome in data set [15] and in data set [16] was Active. For the same molecule, the result in data set [9] was inactive. Also, the Activity in data set [5] was found to be 0.68 µM.

B1: Sodium-dependent serotonin transporter (Rattus norvegicus), P31652 (protein)
chain: METTPLNSQKVLSECKDREDCQENGVLQKGVPTTADRAEPSQISNGYSAVPSTSAGDEASHSIPAATTTLVAEIRQGERETWGKKMDFLLSVIGYAVDLGNIWRFPYICYQNGGGAFLLPYTIMAIFGGIPLFYMELALGQYHRNGCISIWRKICPIFKGIGYAICIIAFYIASYYNTIIAWALYYLISSLTDRLPWTSCTNSWNTGNCTNYFAQDNITWTLHSTSPAEEFYLRHVLQIHQSKGLQDLGTISWQLTLCIVLIFTVIYFSIWKGVKTSGKVVWVTATFPYIVLSVLLVRGATLPGAWRGVVFYLKPNWQKLLETGVWVDAAAQIFFSLGPGFGVLLAFASYNKFNNNCYQDALVTSVVNCMTSFVSGFVIFTVLGYMAEMRNEDVSEVAKDAGPSLLFITYAEAIANMPASTFFAIIFFLMLITLGLDSTFAGLEGVITAVLDEFPHIWAKRREWFVLIVVITCVLGSLLTLTSGGAYVVTLLEEYATGPAVLTVALIEAVAVSWFYGITQFCSDVKEMLGFSPGWFWRICWVAISPLFLLFIICSFLMSPPQLRLFQYNYPHWSIVLGYCIGMSSVICIPTYIIYRLISTPGTLKERIIKSITPETPTEIPCGDIRMNAV
Take B1: in data set [17], the Michaelis constant (Km) came out at 0.17 µM and the Vmax was found to be 14 pmol/min/mg. Also, in data set [18], the Km was 0.2 µM and the Vmax is 35.7 pmol/min/mg.

For orientation: IC50 means the concentration at which inhibition is half-maximal. High values mean a need for much substance, low ones inhibition by little substance. The term Kd denotes the concentration at which binding is half-saturated. One may read the Km as the concentration of substrate that gives half-maximal velocity. One may read the Vmax as the top rate of the reaction or transport when substrate is in excess.
